High-throughput results deposited in PubChem by several laboratories.
CHOP UPR activ – activators of apoptotic arm of unfolded protein response (CHOP); CHO-CHOP luciferase reporter, UPR activation, luminescence; percent of tunicamycin response over DMSO baseline; AID 449763; activation, % at 10 µM; actives 0.34% (n = 330,000);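 active = at 10 µM dose, activation of 40% or more, normalized to positive control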;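 also: 100% = tunicamycin at 10 µg/mL and 0% = DMSO alone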
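System: CHO-CHOP luciferase reporter cell line | Buffer or medium: F12 medium containing 10% fetal bovine serum | Doses: One dose, 10 µM in 0.5% DMSO | Times: 6 h compound exposure at 37 °C after overnight seeding | Signal: Luciferase luminescence | Read-out: % activation vs tunicamycin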
Bfl-1 A1 inh – inhibitors of the anti-apoptotic protein A1, read as caspase activation; MEF A1-2A-BIM cells, Caspase-Glo 3/7 luminescence, 3 h; percent of clofoctol response, vehicle zero; actives 0.066% (n = 330,000); caspase activation, % (no concentration beside the values);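 active = over half of replicate activation scores above 10%, or exactly half above 10 with the replicate mean above 10; inconclusive = replicate mean below 10 yet half the replicates above 10; inactive = over half of replicates below 10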
CHOP inh – CHOP inhibition in unfolded protein response | CHO-K1 CHOP-promoter luciferase, tunicamycin-induced, 15-18 h | inhibition, % at 10 µM | actives 3.8% (n = 220,000);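 active = compounds that reduced the stress-induced luciferase reporter signal by more than about 70% of percent inhibition, limit read from the data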;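 also: 0% = tunicamycin plus vehicle and 100% = wells without tunicamycin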
XBP1 UPR activ – adaptive UPR (XBP1) activation; activation, % at 20 µM; CHO-XBP1 luciferase reporter, IRE1-XBP1 UPR activation, luminescence; percent of tunicamycin response, DMSO as zero; actives 0.33% (n = 330,000); AID 463104;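 active = versus positive control, 20 µM dose yields 30% or more activation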;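 also: 100% = tunicamycin at 10 µg/mL and 0% = DMSO only wells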
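Material – CHO cell line with stable XBP1 luciferase reporter · Buffer or medium – F12 plus 10% FBS · Compound – single point, 20 µM final compound, 1% DMSO · Schedule – 16-18 h cell attachment at 37 °C, then 6 h compound exposure · Signal – Steady-Glo luminescence read · Benchmarks – high control tunicamycin 10 µg/mL final, low control DMSO vehicle only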
Numbers without * were called inactive; u = inconclusive; x = no result given. The entries come from a sample that favours hits as a whole.

SMILES	CHOP UPR activ	Bfl-1 A1 inh	CHOP inh	XBP1 UPR activ
CC(C)C1N(S(=O)(=O)c2ccccc2)CCN1S(=O)(=O)c1ccccc1	-4	1	76*	-1
Cc1ccccc1Nc1nc(N)nc(COC(=O)[C@@H](NC(=O)c2ccccc2Cl)C(C)C)n1	-1	-1	x	2
COc1cc(/C=N/N=C(\N)c2nonc2N)cc(OC)c1O	4	-1	-16	2
Cc1ccc(OCC(=O)Nc2ccc3c4c(cccc24)CC3)c(C)c1	1	0	82*	7
COc1ccc(-c2c(-c3ccc(OC)nc3)c3ccccc3n2C)cc1	-3	0	x	2
COc1ccc(-c2nc(C(N)=O)c3[nH]c(=O)n(-c4cccc(Cl)c4)c3n2)cc1OC	x	x	95*	x
CN(CC(=O)Nc1nc2ccccc2s1)S(=O)(=O)c1ccc(Cl)cc1	1	0	84*	-1
CN(C)C/C(Cl)=C(\Cl)c1ccccc1	0	0	77*	-6
Cc1[nH]c2ccc(F)cc2c1CCN(Cc1ccco1)C(=S)NC(C)(C)C	4	0	81*	-5
Cc1cccc(C(=O)N(c2ccccn2)C(C)c2ccco2)c1 (stereo not drawn)	1	0	-4	1
COC(=O)c1ccc2nc(Nc3nc4c(F)cc(F)cc4s3)sc2c1	-8	-1	92*	-5
COc1ccc(C(C[N+](=O)[O-])c2c(-c3ccccc3)cc3ccccn23)cc1OC (stereo not drawn)	9	2	81*	3
COc1cc(C(C#N)N2N=C(c3ccccc3)CC2c2ccccc2)ccc1O (stereo not drawn)	2	-4	56	3
COC1=C(N)C(=O)c2nc(-c3nc(C(=O)O)c(C)c(-c4ccc(OC)c(OC)c4O)c3N)ccc2C1=O	10	x	81*	-9
CN1CCc2cccc3c2C1Cc1ccc(O)c(O)c1-3 (stereo not drawn)	-1	-1	74*	-6
O=[N+]([O-])c1ccc(O)c2ncccc12	6	-1	87*	6
COc1ccccc1CN1CC(C(=O)NCc2ccc(SC)cc2)CCC1=O (stereo not drawn)	2	x	x	-2
O=C(c1ccc(Cl)c(Cl)c1)N(Cc1ccco1)c1ccc(O)cc1	-1	0	87*	-2
O=C(O)c1ccc(COc2ccc3c4c(c(=O)oc3c2)CCC4)o1	-4	-6	6	-1
CC(C)(C)OC(=O)N1CCC(c2c(C(=O)NCC3CCN(C4CCCC4)C3)cnn2-c2ccc(F)cc2)CC1 (stereo not drawn)	0	-1	x	-1
O=C1c2ccccc2C(=O)C12OC(c1ccccc1)C1(C(=O)c3ccccc3C1=O)C2c1ccc([N+](=O)[O-])cc1 (stereo not drawn)	3	0	2	4
Cc1cc(/C=C2/C(=O)NN(c3ccccc3)C2=O)c(C)n1-c1ccc(O)cc1	3	0	21	-3
Oc1ccccc1C(Nc1nccs1)c1ccc2cccnc2c1O (stereo not drawn)	0	-1	71*	2
CCc1c(C)nc(Nc2nc(C)c3ccc(OC)cc3n2)[nH]c1=O	3	0	0	19
O=C(C[C@H]1C[C@H](C(=O)N2CCCCC2)[C@@]2(CCc3ccccc3)c3[nH]c4cc(-c5ccco5)ccc4c3CCN2C1=O)NCCC1=CCCCC1	3	x	x	0
SMILES	CHOP UPR activ	Bfl-1 A1 inh	CHOP inh	XBP1 UPR activ
CC(=O)Nc1ccc(NC(=O)C/C(C)=N/NC(=O)C(=O)Nc2ccc(C)c(Cl)c2)cc1	2	-1	87*	-5
O=C(Cc1cccs1)Nc1nnc(SCc2ccc(Br)cc2)s1	-1	0	76*	0
CNC(=O)NC(=O)CSc1cccc(C(F)(F)F)c1	-2	-1	-4	1
CCOC(=O)c1cc(-c2ccc(F)cc2)nc2c1c(=O)[nH]c(=O)n2Cc1ccccc1	2	0	x	4
CC(=O)c1c(C)[nH]c(C(=O)N2CCN(c3ccc(F)cc3)CC2)c1C	0	2	84*	-2
Cc1nn2c(N3CCOCC3)c3c(nc2c1-c1ccccc1)CCCC3	0	-1	72*	-1
COc1ccc2nc(SCC(=O)NCC(F)(F)F)[nH]c2c1	1	0	-3	-2
CC(=O)N[C@@H](Cc1c[nH]c2ccccc12)C(=O)NCc1ccccc1	0	-1	x	1
CCCCNc1nc(N(C)c2ccccc2)nc(-n2ccnc2)n1	2	1	70	11
CCCn1c(=O)c(C(=O)NNC(=O)c2ccc(Cl)cc2Cl)c(O)c2ccccc21	2	0	x	6
CCOC(=O)c1cnc(-n2nc(C)cc2C)nc1NNc1ncc(-c2ccccc2)cn1	-1	0	27	0
CC(C)Oc1ccc(S(=O)(=O)N2CCOCC2)cc1NC(=O)CCCSc1ccccc1	0	x	x	-2
Cc1c(C(=O)Nc2ccc(F)cc2)oc2ccc(S(=O)(=O)N3CCC4(CC3)OCCO4)cc12	2	0	71*	2
FCCCOc1ccc(-c2nccc(-c3ccc(Cl)cc3)n2)cc1	0	0	78*	3
N#Cc1ccc(COc2cccc3cccnc23)cc1	8	-1	x	4
O=[N+]([O-])c1ccc(-c2ccc(C=Nc3cccc4ccccc34)o2)cc1	-1	-1	41	1
O=c1cc(-c2c(F)c(F)c(F)c(F)c2F)oc2ccccc12	3	1	29	5
CCn1cc(CN2CCCC(CNS(=O)(=O)c3cccc4cccnc34)C2)cn1 (stereo not drawn)	2	0	x	-2
O=C(/C=C/c1ccc([N+](=O)[O-])cc1)Nc1ncc([N+](=O)[O-])s1	x	x	94*	x
CNS(=O)(=O)c1ccc2c(c1)C(=O)c1cc(S(=O)(=O)NC)ccc1CC2	0	1	x	2
O=C(COC(=O)c1cn(-c2ccccc2)nc1-c1ccccc1)Nc1ncc(Cl)cc1Cl	-1	0	77*	-4
COc1ccc(CCn2c(N)c(C(=O)NCc3ccco3)c3nc4ccccc4nc32)cc1	2	0	15	-1
Cc1ccn2c(=O)nc(SCC(=O)N3N=C(c4cccs4)CC3c3ccc(F)cc3)nc2c1 (stereo not drawn)	2	1	x	-2
CC(OC(=O)COc1ccccc1Cc1ccccc1)C(=O)N(C)c1ccccc1 (stereo not drawn)	2	0	x	-2
O=C(O)C1CCCN1C(=O)NC1CCCCC1 (stereo not drawn)	-2	0	x	-4
SMILES	CHOP UPR activ	Bfl-1 A1 inh	CHOP inh	XBP1 UPR activ
C#C[C@]1(O)CC[C@H]2[C@@H]3CCc4cc(OC)ccc4[C@H]3CC[C@@]21C	8	0	70*	0
CCOc1ccccc1NC(=O)CN(c1cc(C)cc(C)c1)S(=O)(=O)c1c(C)noc1C	-1	1	72*	-2
CCOC(=O)C1CCCN(C(=O)Cn2sc3nc(C)cc(C)c3c2=O)C1 (stereo not drawn)	17	0	109*	-3
O=C(CNC(=S)N(Cc1ccccc1)Cc1ccccc1F)NCc1ccccc1	1	u	47	1
COc1ccc2c(c1)c1nc3ccccc3nc1n2CC(=O)OC(C)C	10	0	94*	22
COC(=O)c1c(NC(=O)c2nn(C)cc2Cl)sc2c1CCCC2	-1	0	74*	6
